# Active and inactive are the calls of the source. The calls are words filed in the database; no cut-off is given here.
# Tests used:
# [1] = tested on: Vaccinia virus; assay: Antiviral activity against Vaccinia virus infected in human KB cells assessed as inhibition of virus-induced cytopathic effect at 1 to 1000 ug/ml after 72 hrs; assay type: functional, organism-based; settings: Orthopoxvirus vaccinia
# [2] = tested on: Human alphaherpesvirus 1; assay: Antiviral activity against HSV1 infected in human KB cells assessed as inhibition of virus-induced cytopathic effect at 1 to 1000 ug/ml after 72 hrs; assay type: functional, organism-based
# Procedure, shortened: (§1)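 KB cell monolayers (24 h old) infected with 320 cell culture 50% infectious doses/mL of virus; compound added 15 min after infection at 1000 to 1 μg/mL. Plates incubated 72 h at 37 °C and scored for inhibition of viral CPE. Activity was expressed as a virus rating that accounts for cytotoxicity and CPE in treated versus untreated cells. VR 0.5 or above was taken as definite activity.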
# [3] = tested on: Human respirovirus 3; assay: Antiviral activity against Parainfluenza virus type 3 infected in human KB cells assessed as inhibition of virus-induced cytopathic effect at 1 to 1000 ug/ml after 72 hrs; assay type: functional, organism-based; procedure, shortened: as §1
# [4] = tested on: KB; assay: Antiviral activity against Rhinovirus type 13 infected in human KB cells assessed as inhibition of virus-induced cytopathic effect at 1 to 1000 ug/ml after 72 hrs; assay type: functional, cell-based; settings: Human rhinovirus A13; procedure, shortened: as §1
# [5] = tested on: KB; assay: Antiviral activity against Adenovirus type 3 infected in human KB cells assessed as inhibition of virus-induced cytopathic effect at 1 to 1000 ug/ml after 72 hrs; assay type: functional, cell-based; settings: Human adenovirus 3; procedure, shortened: as §1
# [6] = tested on: Mus musculus; assay: Toxicity in Swiss mouse infected with Influenza A2 virus Japan 305 assessed as survival at 75 mg/kg/day, po bid administered for 9 days started at 4 hrs prior to infection; assay type: organism-based; design: route oral; settings: in vivo
# [7] = tested on: Mus musculus; assay: Toxicity in Swiss mouse infected with Influenza B virus Lee assessed as survival at 75 mg/kg/day, ip bid administered for 9 days started at 4 hrs prior to infection; assay type: organism-based; design: route intraperitoneal; settings: in vivo
# [8] = tested on: Mus musculus; assay: Toxicity in Swiss mouse infected with Murine hepatitis virus Friend-Braunsteiner assessed as survival at 75 mg/kg/day, ip bid administered for 8 days started at 2 hrs prior to infection; assay type: organism-based; design: route intraperitoneal; settings: in vivo
# [9] = tested on: Mus musculus; assay: Toxicity in Swiss mouse infected with Murine hepatitis virus Friend-Braunsteiner assessed as survival at 37.5 mg/kg/day, ip bid administered for 8 days started at 2 hrs prior to infection; assay type: organism-based; design: route intraperitoneal; settings: in vivo
# [10] = tested on: Mus musculus; assay: Toxicity in Swiss mouse infected with Murine hepatitis virus Friend-Braunsteiner assessed as survival at 18.8 mg/kg/day, ip bid administered for 8 days started at 2 hrs prior to infection; assay type: organism-based; design: route intraperitoneal; settings: in vivo
# [11] = tested on: Influenza A virus; assay: Antiviral activity against Influenza A2 virus Japan 305 infected in Swiss mouse assessed as survival at 75 mg/kg/day, po bid administered for 9 days relative to control; assay type: functional, organism-based
# [12] = tested on: Influenza B virus; assay: Antiviral activity against Influenza B virus Lee infected in Swiss mouse assessed as survival at 75 mg/kg/day, ip bid administered for 9 days relative to control; assay type: functional, organism-based
# Procedure, shortened: (§2)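 Swiss mice, 14-16 g, given virus intranasally at a dose lethal to 95%. Dosed intraperitoneally twice daily for 9 days, starting 4 h before infection; controls got saline. Survivors counted on day 21 postinfection; survival compared by χ² analysis. Mean survival time is from animals dying on or before day 21 and was compared by t test.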
# [13] = tested on: Murine hepatitis virus; assay: Antiviral activity against Murine hepatitis virus Friend-Braunsteiner infected in Swiss mouse assessed as survival at 18.8 to 75 mg/kg/day, ip bid administered for 8 days relative to control; assay type: functional, organism-based
# Procedure, shortened: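 Swiss mice of 16-18 g were inoculated ip with a 95% lethal dose of virus. Treatment was given ip twice daily for 8 days, starting 2 h before inoculation, at 75, 37.5 or 18.8 mg/kg/day; placebo controls received saline. Survivors were counted on day 21 postinfection and compared by χ² analysis. Mean survival time covered animals dying by day 21 and was compared by t test. Uninfected toxicity controls were included.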
# [14] = tested on: Influenza A virus; assay: Antiviral activity against Influenza A2 virus Japan 305 infected in Swiss mouse assessed as mean survival time at 75 mg/kg/day, po bid administered for 9 days (reference value: 9 days); assay type: functional
# [15] = tested on: Influenza B virus; assay: Antiviral activity against Influenza B virus Lee infected in Swiss mouse assessed as mean survival time at 75 mg/kg/day, ip bid administered for 9 days (reference value: 11.2 days); assay type: functional; settings: route intraperitoneal; procedure, shortened: as §2
# [16] = tested on: Murine hepatitis virus; assay: Antiviral activity against Murine hepatitis virus Friend-Braunsteiner infected in Swiss mouse assessed as mean survival time at 75 mg/kg/day, ip bid administered for 8 days (reference value: 5.2 days); assay type: functional; settings: route intraperitoneal
# Procedure, shortened: (§3)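 Swiss mice, 16-18 g, inoculated ip with a 95% lethal dose of virus. Dosed ip twice daily for 8 days, beginning 2 h before inoculation, at 18.8, 37.5 or 75 mg/kg/day; controls got saline. Survivors counted on day 21; survival compared by χ² analysis. Mean survival time is from deaths on or before day 21, compared by t test.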
# [17] = tested on: Murine hepatitis virus; assay: Antiviral activity against Murine hepatitis virus Friend-Braunsteiner infected in Swiss mouse assessed as mean survival time at 37.5 mg/kg/day, ip bid administered for 8 days (reference value: 5.2 days); assay type: functional; settings: route intraperitoneal; procedure, shortened: as §3
# [18] = tested on: Murine hepatitis virus; assay: Antiviral activity against Murine hepatitis virus Friend-Braunsteiner infected in Swiss mouse assessed as mean survival time at 18.8 mg/kg/day, ip bid administered for 8 days (reference value: 5.2 days); assay type: functional; settings: route intraperitoneal; procedure, shortened: as §3
# [19] = Toxicity in Swiss mouse; assay type: organism-based; settings: in vivo
# [20] = tested on: Murine hepatitis virus; assay: Antiviral activity against Murine hepatitis virus Friend-Braunsteiner infected in ip dosed Swiss mouse assessed as most effective dose administered bid for 8 days; assay type: functional; procedure, shortened: as §3
SMILES,Activity [1],Activity [2],Activity [3],Activity [4],Activity [5],Activity [6],Activity [7],Activity [8],Activity [9],Activity [10],Activity [11],Activity [12],Activity [13],MSD [14],MSD [15],MSD [16],MSD [17],MSD [18],MTD [19],Activity [20]
NC(=O)c1ncn([C@@H]2O[C@H](COP(=O)([O-])[O-])[C@@H](O)[C@H]2O)n1.[Li+].[Li+],Active,Active,Active,Active,inactive,Non-toxic,Non-toxic,Non-toxic,Non-toxic,Non-toxic,Active,Active,Active,7.6 days,13.3 days,6.1 days,6 days,5.3 days,150 mg/kg/day,37.5 mg/kg/day
NC(=O)c1ncn([C@@H]2O[C@H](COP(=O)(O)OP(=O)(O)OP(=O)(O)O)[C@@H](O)[C@H]2O)n1,Active,Active,Active,Active,inactive,,,,,,,,,,,,,,,
NC(=O)c1ncn([C@@H]2O[C@H](CO)[C@H]3OP(=O)(O)O[C@H]32)n1,Active,Active,Active,Active,inactive,,,,,,,,,,,,,,,
NC(=O)c1ncn([C@@H]2O[C@H](COP(=O)(O)OP(=O)(O)O)[C@@H](O)[C@H]2O)n1,Active,Active,Active,Active,inactive,,,,,,,,,,,,,,,
NC(=O)c1ncn([C@@H]2O[C@H](CO)[C@@H](O)[C@H]2O)n1,Active,Active,Active,Active,Active,,,,,,,,,,,,,,,
NC(=O)c1ncn([C@@H]2O[C@@H]3COP(=O)(O)O[C@H]3[C@H]2O)n1,Active,Active,Active,Active,inactive,,,,,,,,,,,,,,,

# — ChEMBL document CHEMBL3244032, “Synthesis and antiviral acticity of some phosphates of the broad-spectrum antiviral nucleoside, 1-beta-D-ribofuranosyl-1,2,4-triazole-3-carboxamide (ribavirin)” (J Med Chem, 1978)
